Results published in ChEMBL document CHEMBL1153264, “(1,2,3-Triazol-4-yl)benzenamines: synthesis and activity against VEGF receptors 1 and 2” (Bioorg Med Chem Lett, 2009).
pIC50, pKi: −log10 of the molar value.

Tests used:
[1] = molecular target: Hepatocyte growth factor receptor (Homo sapiens) (UniProt P08581); experiment: Inhibition of c-Met at 10 uM
[2] = molecular target: Aurora kinase B (Homo sapiens) (UniProt Q96GD4); experiment: Inhibition of Aurora B at 10 uM
[3] = molecular target: T1, Vascular endothelial growth factor receptor 2 (Homo sapiens, UniProt P35968); experiment: Binding affinity to VEGFR2 at IC90 in presence of ATP
How it was run: (§1)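 ATP competition assay with VEGFR-2. Five concentrations of ³²P ATP across 0-100 µM, each incubated with enzyme for 45 min at RT. Inhibitor was absent or present at two fixed levels.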

[4] = molecular target: Cyclin-dependent kinase 2 (Homo sapiens) (UniProt P24941); experiment: Inhibition of Cdk2 at 10 uM
[5] = molecular target: Vascular endothelial growth factor receptor 1 (Homo sapiens, UniProt P17948); experiment: Inhibition of VEGFR1 by HTRF assay
Vascular endothelial growth factor receptor 1, sequence (P17948 whole entry): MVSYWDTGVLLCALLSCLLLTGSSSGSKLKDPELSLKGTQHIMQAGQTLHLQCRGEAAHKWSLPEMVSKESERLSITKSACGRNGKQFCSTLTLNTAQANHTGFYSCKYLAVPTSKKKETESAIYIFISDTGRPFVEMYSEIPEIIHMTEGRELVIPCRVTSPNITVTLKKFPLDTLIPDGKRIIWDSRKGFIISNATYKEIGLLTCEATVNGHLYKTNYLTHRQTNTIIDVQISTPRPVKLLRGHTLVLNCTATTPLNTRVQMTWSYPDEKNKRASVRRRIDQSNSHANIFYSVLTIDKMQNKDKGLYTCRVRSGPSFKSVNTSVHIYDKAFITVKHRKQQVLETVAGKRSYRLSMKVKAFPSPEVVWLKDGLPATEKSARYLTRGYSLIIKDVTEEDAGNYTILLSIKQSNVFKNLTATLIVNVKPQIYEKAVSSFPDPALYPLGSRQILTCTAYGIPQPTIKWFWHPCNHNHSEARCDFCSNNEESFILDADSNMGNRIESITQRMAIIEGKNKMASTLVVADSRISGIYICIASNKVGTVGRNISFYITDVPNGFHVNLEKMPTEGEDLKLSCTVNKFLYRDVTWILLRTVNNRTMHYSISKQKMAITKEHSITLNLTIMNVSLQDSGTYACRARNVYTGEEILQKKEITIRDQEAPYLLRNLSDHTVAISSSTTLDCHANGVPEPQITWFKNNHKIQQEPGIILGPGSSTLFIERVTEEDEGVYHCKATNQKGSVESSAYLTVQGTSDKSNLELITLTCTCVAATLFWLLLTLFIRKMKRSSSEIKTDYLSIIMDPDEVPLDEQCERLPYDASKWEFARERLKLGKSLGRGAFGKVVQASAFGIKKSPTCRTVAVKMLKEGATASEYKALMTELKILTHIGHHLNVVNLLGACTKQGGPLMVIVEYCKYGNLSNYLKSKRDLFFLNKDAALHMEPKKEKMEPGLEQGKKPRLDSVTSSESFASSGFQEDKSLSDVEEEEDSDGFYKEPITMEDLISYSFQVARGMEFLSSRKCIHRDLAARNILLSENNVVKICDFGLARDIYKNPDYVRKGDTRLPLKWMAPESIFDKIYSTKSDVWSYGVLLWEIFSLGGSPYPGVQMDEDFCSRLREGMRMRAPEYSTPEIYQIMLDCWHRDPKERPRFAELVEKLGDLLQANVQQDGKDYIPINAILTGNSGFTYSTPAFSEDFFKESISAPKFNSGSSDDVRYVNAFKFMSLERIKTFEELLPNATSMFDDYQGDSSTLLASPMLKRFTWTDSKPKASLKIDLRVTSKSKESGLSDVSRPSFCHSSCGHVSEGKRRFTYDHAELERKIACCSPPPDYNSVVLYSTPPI

[6] = molecular target: Serine/threonine-protein kinase PLK1 (Homo sapiens) (UniProt P53350); experiment: Inhibition of Plk1 at 10 uM
Serine/threonine-protein kinase PLK1 (Homo sapiens), sequence (P53350 whole entry): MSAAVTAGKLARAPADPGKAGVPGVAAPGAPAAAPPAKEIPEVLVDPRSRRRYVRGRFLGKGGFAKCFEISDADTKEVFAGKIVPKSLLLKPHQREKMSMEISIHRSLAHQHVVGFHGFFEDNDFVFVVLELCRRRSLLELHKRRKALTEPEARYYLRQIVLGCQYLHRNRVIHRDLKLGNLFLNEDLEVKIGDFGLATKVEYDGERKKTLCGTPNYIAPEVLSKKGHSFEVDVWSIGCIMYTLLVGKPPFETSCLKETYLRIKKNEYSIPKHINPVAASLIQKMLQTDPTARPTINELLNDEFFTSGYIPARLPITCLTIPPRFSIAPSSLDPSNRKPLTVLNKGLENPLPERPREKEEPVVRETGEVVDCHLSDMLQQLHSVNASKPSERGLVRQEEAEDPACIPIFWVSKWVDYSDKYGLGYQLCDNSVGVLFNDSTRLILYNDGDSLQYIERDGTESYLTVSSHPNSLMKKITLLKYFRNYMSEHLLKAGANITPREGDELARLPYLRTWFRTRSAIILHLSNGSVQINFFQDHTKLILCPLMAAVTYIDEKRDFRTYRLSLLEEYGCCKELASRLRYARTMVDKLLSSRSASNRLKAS

[7] = molecular target: Glycogen synthase kinase-3 beta (Homo sapiens) (UniProt P49841); experiment: Inhibition of GSK3-beta at 10 uM
Glycogen synthase kinase-3 beta (Homo sapiens), sequence (P49841 whole entry, looked up): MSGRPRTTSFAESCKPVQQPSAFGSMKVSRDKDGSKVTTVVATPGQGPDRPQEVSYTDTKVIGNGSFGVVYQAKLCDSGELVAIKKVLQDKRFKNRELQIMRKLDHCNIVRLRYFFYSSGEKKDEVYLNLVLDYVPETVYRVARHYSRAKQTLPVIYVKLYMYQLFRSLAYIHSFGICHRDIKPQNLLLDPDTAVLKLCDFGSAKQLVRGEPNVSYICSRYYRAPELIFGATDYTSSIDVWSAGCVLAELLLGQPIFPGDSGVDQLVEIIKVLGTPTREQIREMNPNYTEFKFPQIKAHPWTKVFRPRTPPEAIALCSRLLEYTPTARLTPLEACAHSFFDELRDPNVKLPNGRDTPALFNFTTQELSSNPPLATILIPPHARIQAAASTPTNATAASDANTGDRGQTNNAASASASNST

[8] = molecular target: T1, Vascular endothelial growth factor receptor 2; experiment: Binding affinity to VEGFR2 at IC50 in presence of ATP; how it was run: as §1
[9] = molecular target: Cyclin-dependent kinase 1 (Homo sapiens) (UniProt P06493); experiment: Inhibition of Cdk1 at 10 uM
Cyclin-dependent kinase 1 (Homo sapiens), sequence (P06493 whole entry, looked up): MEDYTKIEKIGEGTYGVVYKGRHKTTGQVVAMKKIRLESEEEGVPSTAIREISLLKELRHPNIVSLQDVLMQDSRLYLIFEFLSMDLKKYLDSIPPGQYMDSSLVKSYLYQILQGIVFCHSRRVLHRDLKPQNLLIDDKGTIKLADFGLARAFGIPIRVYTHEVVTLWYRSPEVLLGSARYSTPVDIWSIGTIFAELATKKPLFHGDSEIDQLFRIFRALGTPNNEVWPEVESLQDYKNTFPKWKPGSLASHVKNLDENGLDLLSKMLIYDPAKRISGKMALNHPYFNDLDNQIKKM

[10] = molecular target: Receptor tyrosine-protein kinase erbB-2 (Homo sapiens) (UniProt P04626); experiment: Inhibition of ErbB2 at 10 uM
[11] = Inhibition of PKA at 10 uM
[12] = molecular target: Bcr/Abl fusion protein (Homo sapiens) (UniProt P00519+P11274); experiment: Inhibition of Bcr-Abl at 10 uM; format: protein assay
[13] = molecular target: Fibroblast growth factor receptor 1 (Homo sapiens) (UniProt P11362); experiment: Inhibition of FGFR1 at 10 uM
[14] = molecular target: T2, Aurora kinase A (Homo sapiens) (UniProt O14965); experiment: Inhibition of Aurora A at 10 uM
T2 sequence (whole entry): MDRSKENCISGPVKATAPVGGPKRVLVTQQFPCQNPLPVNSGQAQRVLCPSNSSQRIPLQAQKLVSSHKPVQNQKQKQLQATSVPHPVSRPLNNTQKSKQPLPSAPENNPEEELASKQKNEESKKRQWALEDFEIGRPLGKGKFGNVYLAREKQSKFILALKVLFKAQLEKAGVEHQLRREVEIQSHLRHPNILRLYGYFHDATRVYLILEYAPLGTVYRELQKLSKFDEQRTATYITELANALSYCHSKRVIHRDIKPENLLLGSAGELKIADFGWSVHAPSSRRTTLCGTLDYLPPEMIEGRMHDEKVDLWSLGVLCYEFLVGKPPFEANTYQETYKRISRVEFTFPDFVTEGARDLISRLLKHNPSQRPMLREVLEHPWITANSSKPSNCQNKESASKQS

[15] = molecular target: Epidermal growth factor receptor (Homo sapiens) (UniProt P00533); experiment: Inhibition of EGFR at 10 uM
[16] = molecular target: Proto-oncogene tyrosine-protein kinase Src (Homo sapiens) (UniProt P12931); experiment: Inhibition of Src at 10 uM
Proto-oncogene tyrosine-protein kinase Src (Homo sapiens), sequence (P12931 2-536 limits assumed): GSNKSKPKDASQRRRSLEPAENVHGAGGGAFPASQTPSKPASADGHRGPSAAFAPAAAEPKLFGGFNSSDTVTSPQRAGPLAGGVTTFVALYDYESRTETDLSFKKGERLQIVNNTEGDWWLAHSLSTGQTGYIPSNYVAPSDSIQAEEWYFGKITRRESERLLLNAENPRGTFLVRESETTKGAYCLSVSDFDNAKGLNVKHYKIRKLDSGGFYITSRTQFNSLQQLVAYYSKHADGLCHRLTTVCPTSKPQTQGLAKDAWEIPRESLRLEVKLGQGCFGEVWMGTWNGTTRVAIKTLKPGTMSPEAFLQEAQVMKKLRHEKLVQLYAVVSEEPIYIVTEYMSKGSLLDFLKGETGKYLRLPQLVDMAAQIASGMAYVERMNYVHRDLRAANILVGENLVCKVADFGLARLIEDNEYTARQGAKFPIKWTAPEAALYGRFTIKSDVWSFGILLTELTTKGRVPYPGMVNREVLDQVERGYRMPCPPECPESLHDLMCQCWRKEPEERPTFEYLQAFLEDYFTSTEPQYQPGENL

[17] = molecular target: Insulin-like growth factor 1 receptor (Homo sapiens) (UniProt P08069); experiment: Inhibition of IGF1R at 10 uM
[18] = Inhibition of Bcr-Abl T315 mutant at 10 uM
[19] = molecular target: Insulin receptor (Homo sapiens) (UniProt P06213); experiment: Inhibition of IR at 10 uM
Insulin receptor (Homo sapiens), sequence (P06213 28-758 limits assumed): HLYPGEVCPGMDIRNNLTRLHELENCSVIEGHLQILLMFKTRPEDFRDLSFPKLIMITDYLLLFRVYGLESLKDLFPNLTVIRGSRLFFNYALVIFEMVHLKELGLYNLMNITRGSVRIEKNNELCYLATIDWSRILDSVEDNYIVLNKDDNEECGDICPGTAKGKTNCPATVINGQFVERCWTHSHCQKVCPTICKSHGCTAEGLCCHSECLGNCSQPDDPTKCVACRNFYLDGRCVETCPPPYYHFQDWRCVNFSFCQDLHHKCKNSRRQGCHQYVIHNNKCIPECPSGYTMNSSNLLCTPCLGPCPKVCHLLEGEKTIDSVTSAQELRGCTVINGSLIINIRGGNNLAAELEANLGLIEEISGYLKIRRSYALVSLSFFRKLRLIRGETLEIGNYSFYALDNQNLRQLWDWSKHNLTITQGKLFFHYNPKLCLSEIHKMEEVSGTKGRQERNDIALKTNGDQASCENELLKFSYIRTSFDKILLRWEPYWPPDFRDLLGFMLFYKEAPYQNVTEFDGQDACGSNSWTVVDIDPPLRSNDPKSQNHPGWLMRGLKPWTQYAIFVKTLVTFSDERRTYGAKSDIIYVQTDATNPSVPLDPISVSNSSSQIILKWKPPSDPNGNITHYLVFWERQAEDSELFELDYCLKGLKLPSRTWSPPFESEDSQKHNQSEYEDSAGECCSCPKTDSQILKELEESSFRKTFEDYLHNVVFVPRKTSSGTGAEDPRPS
Insulin receptor (Homo sapiens), sequence (P06213 763-1382 limits assumed): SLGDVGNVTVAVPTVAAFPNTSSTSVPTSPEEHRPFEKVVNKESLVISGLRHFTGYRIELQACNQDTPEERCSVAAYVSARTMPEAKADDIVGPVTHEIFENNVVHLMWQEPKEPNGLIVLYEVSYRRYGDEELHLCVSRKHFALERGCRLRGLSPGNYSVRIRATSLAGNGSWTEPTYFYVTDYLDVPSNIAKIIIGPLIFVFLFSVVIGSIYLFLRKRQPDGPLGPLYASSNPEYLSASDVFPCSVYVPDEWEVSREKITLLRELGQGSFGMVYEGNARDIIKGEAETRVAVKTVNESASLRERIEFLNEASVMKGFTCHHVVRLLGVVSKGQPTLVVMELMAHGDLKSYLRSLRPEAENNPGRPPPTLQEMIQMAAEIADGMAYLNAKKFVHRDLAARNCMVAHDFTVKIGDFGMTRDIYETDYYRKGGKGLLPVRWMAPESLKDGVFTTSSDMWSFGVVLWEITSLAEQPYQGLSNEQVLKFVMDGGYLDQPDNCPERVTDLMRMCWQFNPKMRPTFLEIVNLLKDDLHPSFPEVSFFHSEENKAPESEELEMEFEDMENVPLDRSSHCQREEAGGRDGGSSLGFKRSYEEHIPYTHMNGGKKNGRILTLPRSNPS

[20] = molecular target: Receptor-type tyrosine-protein kinase FLT3 (Homo sapiens) (UniProt P36888); experiment: Inhibition of Flt3 at 10 uM
[21] = molecular target: Macrophage-stimulating protein receptor (Homo sapiens) (UniProt Q04912); experiment: Inhibition of Ron at 10 uM
[22] = molecular target: T1, Vascular endothelial growth factor receptor 2; experiment: Inhibition of VEGFR2 by HTRF assay in presence of 2 uM ATP
How it was run: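 HTRF kinase assay with KDR enzyme (3–4 ng) and biotinylated pGAT substrate. ATP added to start, 45 min at RT. Stopped with EDTA/KF buffer plus Eu-cryptate anti-phosphotyrosine antibody, 2 h RT, then HTRF read. IC50 from 10-point log concentration curves, mean of at least two duplicate runs.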

[23] = molecular target: T1, Vascular endothelial growth factor receptor 2; experiment: Inhibition of VEGF-induced phosphorylation of VEGFR2 by cell-based ELISA

Aurora kinase B (Homo sapiens), sequence (Q96GD4 whole entry): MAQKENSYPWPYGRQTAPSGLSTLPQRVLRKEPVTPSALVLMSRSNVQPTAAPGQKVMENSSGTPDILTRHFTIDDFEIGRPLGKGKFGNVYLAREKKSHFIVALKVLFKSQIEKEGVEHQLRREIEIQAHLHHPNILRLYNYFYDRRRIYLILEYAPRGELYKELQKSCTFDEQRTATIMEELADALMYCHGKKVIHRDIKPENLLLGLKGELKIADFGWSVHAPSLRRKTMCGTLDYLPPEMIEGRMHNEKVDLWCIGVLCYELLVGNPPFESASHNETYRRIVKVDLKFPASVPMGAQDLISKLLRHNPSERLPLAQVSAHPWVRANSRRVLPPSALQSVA

Row | SMILES | inhibition [1] | inhibition [2] | pKi [3] | inhibition [4] | pIC50 [5] | inhibition [6] | inhibition [7] | pKi [8] | inhibition [9] | inhibition [10] | inhibition [11] | inhibition [12] | inhibition [13] | inhibition [14] | inhibition [15] | inhibition [16] | inhibition [17] | inhibition [18] | inhibition [19] | inhibition [20] | also measured
1 | Clc1cccc(-n2cc(-c3ccccc3NCc3ccncc3)nn2)c1 | < 30% | < 30% | 6.96 | < 30% | 6.89 | < 30% | < 30% | 6.92 | < 30% | < 30% | < 30% | < 30% | < 30% | < 30% | < 30% | < 30% | < 30% | < 30% | < 30% | < 30% | inhibition [21]: < 30%; pIC50 [22]: 7.06; pIC50 [23]: 6.80
2 | FC(F)(F)c1cccc(-n2cc(-c3ccccc3NCc3ccncc3)nn2)c1 | < 30% | < 30% | 7.10 | < 30% | 7.18 | < 30% | < 30% | 7.05 | < 30% | < 30% | < 30% | < 30% | < 30% | < 30% | < 30% | < 30% | < 30% | < 30% | < 30% | < 30% | inhibition [21]: < 30%; pIC50 [22]: 7.29; pIC50 [23]: 7.02
3 | CC(C)c1cccc(-n2cc(-c3ccccc3NCc3ccncc3)nn2)c1 | < 30% | < 30% | 6.85 | < 30% | 6.89 | < 30% | < 30% | 6.80 | < 30% | < 30% | < 30% | < 30% | < 30% | < 30% | < 30% | < 30% | < 30% | < 30% | < 30% | < 30% | inhibition [21]: < 30%; pIC50 [22]: 6.96; pIC50 [23]: 6.82
